Laboratory results reported in PubChem BioAssay AID977615 (Broad Institute, 2014).
Where “and” joins values, the source holds several entries; their conditions need not be identical. Equal values may be shown once. Calls of active or inactive are those of the source.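 The calls were made as follows: active = cell killing with fitted AC50 at or below twice the top valid dose for that sample; inconclusive = flat curve losing 30 to 70% signal, or bad fit; inactive = the rest.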

system: not listed separately; assay: viability loss in human kidney cells – cell-based, CellTiter-Glo luminescence, dry powder, set 17, cytotoxicity control, dose response (AID 977615); conditions: HEK293T viability, CellTiter-Glo ATP luminescence, 72 h; at 26 µM (top of the series)
Outline: (§1)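 Assay system: HEK293T cells. Buffer or medium: DMEM plus 10% FBS. Compound dosing: multi-concentration compound series. Schedule: 24 h attachment, 72 h compound exposure, 37 °C, 5% CO2. Signal: CellTiter-Glo ATP luminescence.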

Question: With `C[C@@H]1CN([C@H](C)CO)S(=O)(=O)c2ccc(C#C[C@@H](C)O)cc2O[C@@H]1CN(C)Cc1ccc(-c2ccccc2)cc1` as the molecule, how does the activity change, negative = cytotoxic read?
Answer: 2.1% (inactive)

Question: For `CO[C@H]1CN(C)C(=O)c2ccc(NC(=O)c3ccc(F)cc3)cc2OC[C@H](C)N(C(=O)c2ccc(F)cc2)C[C@@H]1C`, which activity change, negative = cytotoxic is on record?
Answer: 1.97% (inactive)

Question: With `C[C@H]1CN([C@@H](C)CO)S(=O)(=O)c2ccc(Br)cc2O[C@H]1CN(C)Cc1ccc(-c2ccccc2)cc1` as the molecule, how does the activity change, negative = cytotoxic read?
Answer: -0.919% (inactive)

Question: With `C[C@@H]1CN([C@H](C)CO)S(=O)(=O)c2ccc(C#C[C@@H](C)O)cc2O[C@H]1CN(C)Cc1ccc(-c2ccccc2)cc1` as the molecule, how does the activity change, negative = cytotoxic read?
Answer: -10.1% (inactive)

Question: With `C[C@@H](O)C#Cc1ccc2c(c1)O[C@@H](CN(C)S(=O)(=O)c1ccc(-c3ccccc3)cc1)[C@@H](C)CN([C@@H](C)CO)S2(=O)=O` as the molecule, how does the activity change, negative = cytotoxic read?
Answer: -12.1% (inactive)

Question: For `C[C@@H]1CN([C@@H](C)CO)S(=O)(=O)c2ccc(C#C[C@@H](C)O)cc2O[C@@H]1CN(C)Cc1ccc(-c2ccccc2)cc1`, which activity change, negative = cytotoxic is on record?
Answer: -8.45% (inactive)

Question: With `C[C@@H](O)C#Cc1ccc2c(c1)O[C@@H](CN(C)Cc1cccnc1)[C@@H](C)CN([C@@H](C)CO)S2(=O)=O` as the molecule, how does the activity change, negative = cytotoxic read?
Answer: 2.11% (inactive)

Question: For `C[C@@H](O)C#Cc1ccc2c(c1)O[C@@H](CN(C)Cc1ccncc1)[C@@H](C)CN([C@@H](C)CO)S2(=O)=O`, which activity change, negative = cytotoxic is on record?
Answer: -12% (inactive)

Question: Which activity change, negative = cytotoxic does the source give for `C[C@H](O)C#Cc1ccc2c(c1)O[C@H](CN(C)Cc1ccc(-c3ccccc3)cc1)[C@H](C)CN([C@@H](C)CO)S2(=O)=O` here?
Answer: -11.3% (inactive)

Question: Which activity change, negative = cytotoxic does the source give for `CNC[C@@H]1Oc2cc(Br)ccc2S(=O)(=O)N([C@@H](C)CO)C[C@@H]1C` here?
Answer: -16.1% (inactive)

system: HEK293T viability, CellTiter-Glo ATP luminescence, 72 h; assay: as above; conditions: not given
Outline: as §1

Question: Which AC50 does the source give for `COc1ccccc1-c1ccc(CN(C)C[C@@H]2Oc3cc(C#C[C@@H](C)O)ccc3S(=O)(=O)N([C@@H](C)CO)C[C@@H]2C)cc1` here?
Answer: 1350 nM

Question: Which AC50 does the source give for `C[C@@H](O)C#Cc1ccc2c(c1)O[C@@H](CN(C)Cc1ccc(-c3ccccc3Cl)cc1)[C@@H](C)CN([C@@H](C)CO)S2(=O)=O` here?
Answer: 364 nM

Question: With `C[C@@H](O)C#Cc1ccc2c(c1)O[C@@H](CN(C)Cc1ccc(-c3cccc(Cl)c3)cc1)[C@@H](C)CN([C@@H](C)CO)S2(=O)=O` as the molecule, how does the AC50 read?
Answer: 2080 nM

Question: With `C[C@H](O)C#Cc1ccc2c(c1)O[C@@H](CN(C)Cc1ccc(-c3ccccc3)cc1)[C@@H](C)CN([C@@H](C)CO)S2(=O)=O` as the molecule, how does the AC50 read?
Answer: 22000 nM

Question: Which AC50 does the source give for `C[C@H](O)C#Cc1ccc2c(c1)O[C@@H](CN(C)Cc1ccc(-c3ccccc3)cc1)[C@H](C)CN([C@H](C)CO)S2(=O)=O` here?
Answer: 26100 nM

Question: For `Cc1cccc(-c2ccc(CN(C)C[C@@H]3Oc4cc(C#C[C@@H](C)O)ccc4S(=O)(=O)N([C@@H](C)CO)C[C@@H]3C)cc2)c1`, which AC50 is on record?
Answer: 1530 nM

Question: Which AC50 does the source give for `C[C@H](CO)N1C[C@H](C)[C@H](CN(C)Cc2ccc(-c3ccccc3)cc2)Oc2cc(C#C[C@@H](C)O)ccc2S1(=O)=O` here?
Answer: 21700 nM

Question: Which AC50 does the source give for `COc1ccc(-c2ccc(CN(C)C[C@@H]3Oc4cc(C#C[C@@H](C)O)ccc4S(=O)(=O)N([C@@H](C)CO)C[C@@H]3C)cc2)cc1` here?
Answer: 1580 nM

Question: With `COc1ccc(-c2ccc3c(c2)O[C@@H](CN(C)Cc2ccc(-c4ccccc4)cc2)[C@@H](C)CN([C@@H](C)CO)S3(=O)=O)cc1` as the molecule, how does the AC50 read?
Answer: > 52000 nM (inactive)

Question: For `C[C@H]1CN([C@@H](C)CO)S(=O)(=O)c2ccc(C#CC(C)(C)O)cc2O[C@H]1CN(C)Cc1ccc(-c2ccccc2)cc1`, which AC50 is on record?
Answer: 18000 nM

Question: Which AC50 does the source give for `C[C@@H](O)C#Cc1ccc2c(c1)O[C@@H](CN(C)Cc1ccc(-c3ccc(Cl)cc3)cc1)[C@@H](C)CN([C@@H](C)CO)S2(=O)=O` here?
Answer: 1260 nM

Question: Which AC50 does the source give for `Cc1ccc(-c2ccc(CN(C)C[C@@H]3Oc4cc(C#C[C@@H](C)O)ccc4S(=O)(=O)N([C@@H](C)CO)C[C@@H]3C)cc2)cc1` here?
Answer: 1540 nM

Question: Which AC50 does the source give for `C[C@@H](O)C#Cc1ccc2c(c1)O[C@@H](CN(C)Cc1ccc(-c3ccccc3)cc1)[C@@H](C)CN([C@@H](C)CO)S2(=O)=O` here?
Answer: 3610 nM and 2940 nM

Question: With `Cc1ccccc1-c1ccc(CN(C)C[C@@H]2Oc3cc(C#C[C@@H](C)O)ccc3S(=O)(=O)N([C@@H](C)CO)C[C@@H]2C)cc1` as the molecule, how does the AC50 read?
Answer: 1890 nM

Question: With `C[C@@H](O)C#Cc1ccc2c(c1)O[C@H](CN(C)Cc1ccc(-c3ccccc3)cc1)[C@@H](C)CN([C@@H](C)CO)S2(=O)=O` as the molecule, how does the AC50 read?
Answer: 25900 nM

Question: With `C[C@H](O)C#Cc1ccc2c(c1)O[C@H](CN(C)Cc1ccc(-c3ccccc3)cc1)[C@@H](C)CN([C@@H](C)CO)S2(=O)=O` as the molecule, how does the AC50 read?
Answer: 7120 nM

Question: With `COc1cccc(-c2ccc(CN(C)C[C@@H]3Oc4cc(C#C[C@@H](C)O)ccc4S(=O)(=O)N([C@@H](C)CO)C[C@@H]3C)cc2)c1` as the molecule, how does the AC50 read?
Answer: 884 nM
